We go through 13 molecules from ChEMBL document CHEMBL1145248, “Design, new synthesis, and calcilytic activity of substituted 3H-pyrimidin-4-ones” (Bioorg Med Chem Lett, 2005).

One may read the IC50 as the concentration at which inhibition is half-maximal.

For this assay, the target named is T1, Extracellular calcium-sensing receptor (Homo sapiens, UniProt P41180).
T1 sequence (P41180 whole entry): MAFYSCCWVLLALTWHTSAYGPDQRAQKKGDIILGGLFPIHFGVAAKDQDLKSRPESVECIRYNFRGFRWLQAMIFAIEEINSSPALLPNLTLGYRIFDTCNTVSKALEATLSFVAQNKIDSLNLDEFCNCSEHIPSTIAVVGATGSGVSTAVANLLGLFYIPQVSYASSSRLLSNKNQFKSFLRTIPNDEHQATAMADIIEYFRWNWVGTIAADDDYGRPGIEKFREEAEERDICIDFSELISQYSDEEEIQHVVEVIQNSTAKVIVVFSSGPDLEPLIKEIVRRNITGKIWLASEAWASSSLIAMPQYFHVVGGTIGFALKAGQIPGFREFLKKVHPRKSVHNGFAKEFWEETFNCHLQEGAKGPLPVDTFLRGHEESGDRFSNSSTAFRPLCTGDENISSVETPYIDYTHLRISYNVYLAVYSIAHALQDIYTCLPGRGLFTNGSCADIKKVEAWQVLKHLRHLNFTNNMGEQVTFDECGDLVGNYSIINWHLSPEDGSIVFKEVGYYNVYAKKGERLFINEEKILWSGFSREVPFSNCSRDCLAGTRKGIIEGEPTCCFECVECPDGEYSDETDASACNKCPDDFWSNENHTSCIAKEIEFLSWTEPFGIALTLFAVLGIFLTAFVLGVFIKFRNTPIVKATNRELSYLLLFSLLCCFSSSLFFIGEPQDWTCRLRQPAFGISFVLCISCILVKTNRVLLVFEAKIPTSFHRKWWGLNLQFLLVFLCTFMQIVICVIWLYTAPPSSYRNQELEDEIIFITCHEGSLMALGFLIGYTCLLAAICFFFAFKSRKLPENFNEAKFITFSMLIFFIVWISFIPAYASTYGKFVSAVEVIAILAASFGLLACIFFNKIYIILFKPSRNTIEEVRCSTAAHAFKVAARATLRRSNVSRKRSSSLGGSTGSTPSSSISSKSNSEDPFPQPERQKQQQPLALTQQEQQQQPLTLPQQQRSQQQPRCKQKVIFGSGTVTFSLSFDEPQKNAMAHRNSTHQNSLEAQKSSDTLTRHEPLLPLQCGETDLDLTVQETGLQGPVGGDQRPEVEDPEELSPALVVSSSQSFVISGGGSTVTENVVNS
The assay can be described thus: Inhibitory concentration was evaluated for in vitro calcilytic activity against human calcium receptor. Put shortly: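 HEK 293 4.0-7 cells stably expressing human CaR, loaded with fluo-3. Intracellular Ca2+ rise triggered by raising extracellular Ca2+ from 1.0 to 1.3 mM. Peak fluorescence normalized to the response without compound. Eight concentrations tested in duplicate, top concentration 30 µM. IC50 normalized to an internal reference standard run in parallel in each assay.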

`CCCc1c(C)nc(-c2ccccc2O)n(CCc2cccc(F)c2)c1=O`: the IC50 was 0.14 µM.
As for `O=c1c2c(nc(-c3ccccc3O)n1CCc1ccccc1)CCC2`, the figure is 0.2 µM.
As for `CCc1c(C)nc(-c2ccccc2O)n(CCc2ccccc2)c1=O`, the figure is 0.1 µM; as for `Cc1cc(=O)n(CCc2cccc(F)c2)c(-c2ccccc2O)n1`, 1.1 µM.
The same measure for `Cc1cc(=O)n(CCc2ccccc2F)c(-c2ccccc2O)n1`: 1.6 µM; for `Cc1nc(-c2ccccc2O)n(CCc2cccc(F)c2)c(=O)c1C(C)C`: 0.095 µM; for `CCc1c(C)nc(-c2ccccc2O)n(CCc2ccccc2F)c1=O`: 0.097 µM.
For the molecule `Cc1nc(-c2ccccc2O)n(CCc2ccccc2)c(=O)c1C`, the IC50 was 0.2 µM.
`Cc1cc(=O)n(CCc2ccccc2)c(-c2ccccc2O)n1`: the IC50 is 1.9 µM.
The same measure for `Cc1c(C(F)(F)F)nc(-c2ccccc2O)n(CCc2ccccc2)c1=O`: 0.8 µM.
The same measure for `Cc1nc(-c2ccccc2O)n(CCc2cccc(F)c2)c(=O)c1C`: 0.17 µM.
Regarding `O=c1c2c(nc(-c3ccccc3O)n1CCc1cccc(F)c1)CCC2`, the IC50 turned out to be 0.2 µM.
Turning to `O=c1c2c(nc(-c3ccccc3O)n1CCc1ccccc1)CCCC2`, the IC50 amounted to 0.14 µM.
